Rows were chosen to be rich in hits. Some 1.2% of all compounds tested hit in one or more screens of this group.
Diaph act CS: activates diaphorase or chemically reduces, flagging diaphorase assay artifacts | Diaphorase/resazurin coupled assay, resorufin fluorescence, 16 min; stronger effect = higher value; 1 = vehicle wells, 0 = NADH-free wells | activation factor at 20 µM | hit rate 0.005% among 190,000;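 active = diaphorase activity raised at least twofold by the compound at 20 µM; inactive = activation factor below 2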
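Assay system: bacterial diaphorase enzyme (C. kluyveri) / Input: enzyme 0.07 U/mL final / Medium: 50 mM HEPES pH 7.4 with 4.542 mM MgCl2, 0.005% Tween 20 / Doses: single compound dose of 20 µM, 1% DMSO final / Incubation: 16 min enzyme reaction, ambient temperature / Signal: fluorescence, excitation 544 nm and emission 590 nm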
PfGluPho inh: PfG6PD (Plasmodium falciparum) enzyme inhibition; hit rate 0.78% among 350,000; inhibition, % at 20 µM; AID 504690; PfGluPho enzyme, NADPH resazurin-diaphorase fluorescence;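 active = inhibition reaching at least a set limit at 20 µM in the primary screen, cut at about 59% in these data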;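 also: 0% = DMSO wells with substrate and 100% = DMSO wells lacking glucose-6-phosphate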
HKDC1 inhibitor: inhibitors of human hexokinase HKDC1. Q2TB90. recombinant HKDC1, G6PDH/diaphorase resazurin coupled fluorescence. inhibition, % at 20 µM. hit rate 0.16% among 340,000. AID 493160;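 active = inhibition above about 35% when tested at 20 µM, limit read from the data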;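 also: plate controls were DMSO wells with enzyme for no effect and DMSO wells lacking enzyme for full effect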
Target sequence (Q2TB90 whole entry, looked up): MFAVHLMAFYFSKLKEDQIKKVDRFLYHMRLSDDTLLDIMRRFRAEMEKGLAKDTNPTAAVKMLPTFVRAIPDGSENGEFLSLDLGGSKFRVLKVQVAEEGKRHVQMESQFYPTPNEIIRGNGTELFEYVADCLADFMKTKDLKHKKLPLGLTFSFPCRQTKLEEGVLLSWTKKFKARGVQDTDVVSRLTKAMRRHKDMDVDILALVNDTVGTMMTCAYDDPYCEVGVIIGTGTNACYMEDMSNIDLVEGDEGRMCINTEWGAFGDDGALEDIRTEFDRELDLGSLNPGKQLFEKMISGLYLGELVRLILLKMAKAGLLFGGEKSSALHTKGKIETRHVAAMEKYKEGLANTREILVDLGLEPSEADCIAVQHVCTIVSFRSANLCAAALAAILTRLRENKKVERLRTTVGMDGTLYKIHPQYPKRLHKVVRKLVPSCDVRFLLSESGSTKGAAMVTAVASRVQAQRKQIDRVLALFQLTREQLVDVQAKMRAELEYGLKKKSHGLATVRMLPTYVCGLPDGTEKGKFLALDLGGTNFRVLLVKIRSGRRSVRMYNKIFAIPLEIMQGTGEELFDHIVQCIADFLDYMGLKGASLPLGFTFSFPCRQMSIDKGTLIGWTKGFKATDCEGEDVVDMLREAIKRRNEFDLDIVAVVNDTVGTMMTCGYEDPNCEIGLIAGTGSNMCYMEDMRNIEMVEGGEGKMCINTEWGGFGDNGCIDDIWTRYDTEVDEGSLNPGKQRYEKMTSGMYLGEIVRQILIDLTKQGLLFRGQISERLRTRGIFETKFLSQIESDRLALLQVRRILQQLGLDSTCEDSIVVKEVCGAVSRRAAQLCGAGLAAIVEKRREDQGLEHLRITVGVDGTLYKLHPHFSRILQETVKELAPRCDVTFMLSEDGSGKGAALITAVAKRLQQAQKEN
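Assay system: in-house recombinant HK5 (HKDC1) enzyme. Input: HKDC1 at 5 µg/mL. Medium: Tris pH 8.0 buffer with MgCl2, Tween-20, BSA, BME. Dosing: single 20 µM dose. Schedule: 90 min reaction incubation at room temperature, dark. Signal: resazurin-to-resorufin fluorescence via G6PDH and diaphorase coupling, 525/613 nm. Controls: DMSO-enzyme wells negative, buffer-substituted wells positive.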
Diaphorase inh: inhibits diaphorase or chemically oxidizes, flagging diaphorase assay artifacts. AID 1217. inhibition, % at 20 µM. diaphorase resazurin-to-resorufin fluorescence, NADH, 16 min; bacterial (C. kluyveri) enzyme, not human. hit rate 0.69% among 190,000;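 active = primary screen inhibition at 20 µM above a set limit, cut at about 50% in these data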;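 also: plate controls were DMSO with full reaction for no effect and wells lacking NADH for full effect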
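System: Diaphorase enzyme from Clostridium kluyveri | Amount: Enzyme working solution with 0.14 U/mL diaphorase | Benchmarks: No-NADH positive control and DMSO neutral control | Signal: Fluorescence of resorufin formed from resazurin, Ex 544/Em 590 nm | Schedule: 16-min room-temperature incubation before reading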
G6PDH counter: counter-screen for G6PDH assay hits: L. mesenteroides G6PDH inhibition; AID 1020; inhibition, % at 5 µM; Purified L. mesenteroides G6PDH, diaphorase/resazurin coupled fluorescence, 45 min; hit rate 0.12% among 200,000; in the data active = inhibition above about 50%
Active calls of the source: *.

`Nc1cc(-c2ccc(OC(F)(F)F)cc2)nn1-c1ccc(Cl)c(Cl)c1` gave PfGluPho inh 17 and HKDC1 inhibitor 2.
Screening COc1ccc2cc(/C=N/NC(=O)c3ccc(CN(c4ccc(C)c(C)c4)S(C)(=O)=O)cc3)c(Cl)nc2c1 returned Diaph act CS 0.9, PfGluPho inh 0, HKDC1 inhibitor -6, Diaphorase inh 7 and G6PDH counter -34.
O=C(CCc1nc(-c2ccccc2)c(-c2ccccc2)o1)OCc1ccc(Cl)cc1 was read as Diaph act CS 0.9, PfGluPho inh 4, HKDC1 inhibitor -4, Diaphorase inh 9 and G6PDH counter 2.
For CN(CCO)c1nc(N)c2c(N)nc3c(c2c1C#N)CC(=O)N3C1CCCC1 the results were Diaph act CS 0.6, Diaphorase inh 42 and G6PDH counter 37.
C[C@H]1CN([C@@H](C)CO)S(=O)(=O)c2ccc(Br)cc2O[C@H]1CN(C)C(=O)c1cccc(F)c1 was read as PfGluPho inh 19.
COc1ccccc1C(=O)NCC(=O)NNC(=O)C1COc2ccccc2O1 (stereo unspecified) was read as PfGluPho inh -11 and HKDC1 inhibitor -1.
`CN(C)c1ccc(N=Cc2ccco2)cc1` gave Diaph act CS 0.5, PfGluPho inh 60*, HKDC1 inhibitor 3, Diaphorase inh 48 and G6PDH counter 28.
For CN(CC(=O)Nc1c(Cl)cccc1Cl)C(=O)c1cc2ccccc2cc1O the results were PfGluPho inh 9 and HKDC1 inhibitor 4.
CC1=CC(=O)c2c(O)ccc(O)c2C1=O was read as Diaph act CS 0.5, Diaphorase inh 54* and G6PDH counter 58*.
CCCOc1ccc(/C=N/NC(=O)CN(c2ccc(OCC)cc2)S(C)(=O)=O)cc1 was read as PfGluPho inh 4 and HKDC1 inhibitor 11.
CCC(=O)c1ccc(N2CCN(C(=O)c3cccs3)CC2)c(F)c1 was read as PfGluPho inh -10 and HKDC1 inhibitor -5.
Screening O=S(=O)(c1ccc2ccccc2c1)N1CCC(c2nc(-c3ccncc3)no2)CC1 returned Diaph act CS 0.4, PfGluPho inh 0, HKDC1 inhibitor -10, Diaphorase inh 57* and G6PDH counter -1.
For COc1ccc2ccccc2c1C1CC(=O)N2CN(C)CSC2=C1C#N (stereo unspecified) the results were Diaph act CS 0.5, PfGluPho inh 79*, HKDC1 inhibitor 10, Diaphorase inh 52* and G6PDH counter 21.
COc1ccc(-c2cc3nc(-c4ccccc4)cc(N4CCC(O)CC4)n3n2)cc1 was read as Diaph act CS 0.5, PfGluPho inh 15, HKDC1 inhibitor -5, Diaphorase inh 50* and G6PDH counter 17.
Screening O=C(Cc1cnn(-c2ccccc2)c1)c1ccc(O)c(O)c1O returned Diaph act CS 0.3, PfGluPho inh 22, HKDC1 inhibitor 1, Diaphorase inh 69* and G6PDH counter 18.
For Cc1cc(C)c2nc(NC(=O)C3CSC4(C)CCC(=O)N34)sc2c1 (stereo unspecified) the results were PfGluPho inh -10 and HKDC1 inhibitor 2.
For O=C(Nc1cccc(C(F)(F)F)c1)c1ccc2nc(-c3ccco3)c(-c3ccco3)nc2c1 the results were Diaph act CS 0.8, PfGluPho inh 41, HKDC1 inhibitor 34, Diaphorase inh 24 and G6PDH counter 11.
`CN1CCc2nc(NC(=O)COc3ccc(C#N)cc3)sc2C1` gave Diaph act CS 1.1, PfGluPho inh -15, HKDC1 inhibitor -1, Diaphorase inh -13 and G6PDH counter 0.
`O=C(O)c1ccc2nc(-c3ccco3)c(-c3ccco3)nc2c1` gave Diaph act CS 0.2, PfGluPho inh 51, HKDC1 inhibitor 12, Diaphorase inh 84* and G6PDH counter 43.
Screening Cc1ccc(N/N=C/c2c(C)c(C#N)c(=O)n(C)c2O)cc1C returned Diaph act CS 0.3, PfGluPho inh 39, HKDC1 inhibitor 3, Diaphorase inh 69* and G6PDH counter 30.
For O=C1/C(=C\c2cccnc2)SC(=S)N1c1ccc(F)cc1 the results were Diaph act CS 1.2, PfGluPho inh 8, HKDC1 inhibitor -7, Diaphorase inh -18 and G6PDH counter 1.
